Experimental data pooled from the literature.
Protocols differ between the studies behind these lines.

For `CC1(C)NC(=O)N(c2ccc(F)c(S(C)(=O)=O)c2)C1=O`, the concentration was 130 ng/mL (male Swiss mouse, plasma; oral, 100 mg/kg, 24 h).
The concentration of `O=C1CCC(N2Cc3cc(C4CCN(Cc5ccccc5)CC4)ccc3C2=O)C(=O)N1` (stereo not drawn) is reported as 136 ng/mL (male CD-1 mouse, plasma; intravenous, 1 mg/kg, 15 min).
For `Cc1ccc2c(c1)C(=O)[C@]1(O)CCN(c3ccc4nc(C)ccc4c3)C1=N2`, the concentration was 3.7 µM (mouse, brain; subcutaneous, 10 mg/kg, 30 min, single dose).
The concentration of `NCc1cc2c(cc1F)C(=O)N(C1CCC(=O)NC1=O)C2` (stereo not drawn) is reported as 85.3 ng/mL (male CD-1 mouse, plasma; oral, 10 mg/kg, 40.2 min).
With `CC(C)c1cc(C(=O)NCCN)c2cnn(C(C)C)c2n1` the concentration was 2860 ng/mL (female BALB/c mouse, plasma; intraperitoneal, 50 mg/kg, 1 h).
The concentration of `Cc1nc2ccc(OCc3ccc(C(F)(F)F)cc3)cc2[nH]1` is reported as 2.9 ng/g (male BALB/c mouse, brain; intravenous, 1 mg/kg, 72 h).
`CC1(C)NC(=O)N(c2ccc(F)c(Br)c2)C1=O` has a concentration of 12500 ng/mL (male Swiss mouse, plasma; oral, 100 mg/kg, 24 h).
For `CC(C)n1ncc2c(C(=O)NCC3(C)CNC3)cc(C3CC3)nc21`, the concentration was 1230 ng/mL (female BALB/c mouse, plasma; intraperitoneal, 50 mg/kg, 4 h).
`CC(C)(C)S(=O)(=O)c1cc2c(Nc3ccc4scnc4c3)ncnc2cc1OCCOP(=O)(O)O` has a concentration of 1150 ng/mL (BALB/c mouse, plasma; oral, 10 mg/kg, 30 min).
